Results reported in ChEMBL document CHEMBL4043101, “Potent haloperidol derivatives covalently binding to the dopamine D2 receptor” (Bioorg Med Chem, 2017).
pKi: −log10 of the molar value.

Key:
D(2) dopamine receptor [1] = molecular target: T1, D(2) dopamine receptor (Homo sapiens, UniProt P14416); assay: Displacement of [3H]spiperone from human D2short receptor expressed in CHO cell membranes by radioligand binding assay
D(2) dopamine receptor [2] = molecular target: T1, D(2) dopamine receptor; assay: Displacement of [3H]spiperone from human D2long receptor expressed in CHO cell membranes by radioligand binding assay
Homo sapiens [3] = species: Homo sapiens; assay: Selectivity index, ratio of Ki for human D3 receptor expressed in CHO cell membranes to Ki for human D2short receptor expressed in CHO cell membranes; format: cell-based
Method in brief: (§1)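 Ratios of Ki values from [3H]spiperone competition binding on CHO membranes stably expressing human D2short, D3 or D4.4 receptors. The D3 and D4 Ki values are each divided by the D2short Ki.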

[4] = tested on: D(2) dopamine receptor (Homo sapiens), P14416 [L94C]; assay: Irreversible inhibition of [3H]spiperone binding to human D2short receptor L2.64C mutant expressed in HEK293T cell membranes incubated for 120 mins followed by compound wash out by radioligand depletion assay; conditions: HEK-293T
Method in brief: (§2)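 For screening, membranes from HEK 293T cells expressing the D2short L2.64C mutant (50 µg/mL protein) were preincubated with compound for 120 min at 37 °C in pH 7.4 Tris buffer. The reference, haloperidol, was used at 20 nM. Membranes were centrifuged and washed four times for 30 min each. Residual specific [3H]spiperone binding was normalized to nonspecific 0% and total 100%. Values are the mean of 2-4 experiments, each in quadruplicate, ±SD.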

[5] = Displacement of [3H]spiperone from human D2short receptor L2.64C mutant expressed in HEK293T cell membranes by radioligand binding assay; conditions: hek-293t
Method in brief: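 Membranes from HEK 293T cells transiently transfected with the mutant receptor in pcDNA3.1 were used for competition binding against [3H]spiperone (81 Ci/mmol), final 0.15-0.30 nM. Nonspecific binding was defined with 10 µM haloperidol. Protein was measured by Lowry with a BSA standard. IC50 came from a sigmoid nonlinear fit and was converted to Ki by Cheng-Prusoff.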

Homo sapiens [6] = species: Homo sapiens; assay: Selectivity index, ratio of Ki for human dopamine D4.4 receptor expressed in CHO cell membranes to Ki for human D2short receptor expressed in CHO cell membranes; format: cell-based; method in brief: as §1
[7] = tested on: D(2) dopamine receptor (Homo sapiens), P14416 [L94C]; assay: Irreversible inhibition of [3H]spiperone binding to human D2short receptor L2.64C mutant expressed in HEK293T cell membranes at 5 uM incubated for 120 mins followed by compound wash out by radioligand depletion assay; conditions: HEK-293T; method in brief: as §2
HEK-293T [8] = assay: Inhibition of [3H]spiperone binding to human D2short receptor L2.64C mutant expressed in HEK293T cell membranes at 2 and 5 uM incubated for 240 mins by radioligand depletion assay
D(3) dopamine receptor = D(3) dopamine receptor (Homo sapiens, UniProt P35462); assay: Displacement of [3H]spiperone from human D3 receptor expressed in CHO cell membranes by radioligand binding assay
HEK-293T [9] = assay: Inhibition of [3H]spiperone binding to human D2short receptor L2.64C mutant expressed in HEK293T cell membranes at 2 and 5 uM incubated for 30 mins by radioligand depletion assay
[10] = Displacement of [3H]spiperone from human dopamine D4.4 receptor expressed in CHO cell membranes by radioligand binding assay
Method in brief: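 Competition binding used membranes from CHO cells stably expressing human D4.4R, at 4-10 µg protein/tube, with [3H]spiperone final 0.15-0.30 nM (KD 0.14-0.25 nM, Bmax 1000-1700 […]). Nonspecific binding was defined with 10 µM haloperidol. Ki was obtained by sigmoid fit to IC50 and then Cheng-Prusoff. Each Ki is the mean of two independent experiments, each run in triplicate.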

[11] = tested on: D(2) dopamine receptor (Homo sapiens), P14416 [L94C]; assay: Irreversible inhibition of [3H]spiperone binding to human D2short receptor L2.64C mutant expressed in HEK293T cell membranes at 20 uM incubated for 120 mins followed by compound wash out by radioligand depletion assay; conditions: HEK-293T; method in brief: as §2
Homo sapiens [12] = species: Homo sapiens; assay: Selectivity index, ratio of Ki for human D2short receptor expressed in CHO cell membranes to Ki for human D2short receptor L2.64C mutant expressed in HEK293T cell membranes; format: cell-based
Method in brief: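 Ratio of the D2short Ki from CHO membranes to the Ki measured at the transiently expressed L2.64C mutant in HEK 293T membranes. Both Ki values come from [3H]spiperone competition binding with Cheng-Prusoff conversion.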

[13] = tested on: D(2) dopamine receptor (Homo sapiens), P14416 [L94C]; assay: Irreversible inhibition of [3H]spiperone binding to human D2short receptor L2.64C mutant expressed in HEK293T cell membranes assessed as covalent binding at 5 and 20 uM incubated for 120 mins followed by compound wash out by radioligand depletion assay; set-up: scale not given: the % may be the effect or the level left; conditions: HEK-293T; method in brief: as §2
[14] = tested on: D(2) dopamine receptor (Homo sapiens), P14416 [L94C]; assay: Irreversible inhibition of [3H]spiperone binding to human D2short receptor L2.64C mutant expressed in HEK293T cell membranes assessed as remaining [3H]spiperone binding at 5 and 20 uM incubated for 120 mins followed by compound wash out by radioligand depletion assay; conditions: HEK-293T; method in brief: as §2
HEK-293T [15] = assay: Inhibition of [3H]spiperone binding to human D2short receptor L2.64C mutant expressed in HEK293T cell membranes at 2 and 5 uM incubated for 120 mins by radioligand depletion assay
[16] = tested on: D(2) dopamine receptor (Homo sapiens), P14416 [L94C]; assay: Irreversible inhibition of [3H]spiperone binding to human D2short receptor L2.64C mutant expressed in HEK293T cell membranes at 1 uM incubated for 120 mins followed by compound wash out by radioligand depletion assay; conditions: HEK-293T; method in brief: as §2
HEK-293T [17] = assay: Inhibition of [3H]spiperone binding to human D2short receptor L2.64C mutant expressed in HEK293T cell membranes at 1 and 5 uM incubated for 240 mins by radioligand depletion assay; conditions: in the assay text read “120 mins” for “240 mins”
Method in brief: (§3)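 For kinetics, mutant receptor membranes from HEK 293T cells (50 µg/mL protein) were preincubated with compound at two concentrations for 15 to 240 min, at 37 °C, pH 7.4. The buffer was Tris/EDTA/MgCl2/bacitracin/trypsin inhibitor. Incubation was stopped by centrifugation, then membranes were washed four times (30 min resuspension each). Remaining specific [3H]spiperone binding was then measured, with 10 µM haloperidol defining nonspecific binding. Data were normalized to nonspecific 0% and total 100%.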

HEK-293T [18] = assay: Inhibition of [3H]spiperone binding to human D2short receptor L2.64C mutant expressed in HEK293T cell membranes at 1 and 5 uM incubated for 30 mins by radioligand depletion assay; method in brief: as §3
[19] = tested on: D(2) dopamine receptor (Homo sapiens), P14416 [L94C]; assay: Irreversible inhibition of [3H]spiperone binding to human D2short receptor L2.64C mutant expressed in HEK293T cell membranes at 10 uM incubated for 120 mins followed by compound wash out by radioligand depletion assay; conditions: HEK-293T; method in brief: as §2

T1 sequence (P14416 whole entry): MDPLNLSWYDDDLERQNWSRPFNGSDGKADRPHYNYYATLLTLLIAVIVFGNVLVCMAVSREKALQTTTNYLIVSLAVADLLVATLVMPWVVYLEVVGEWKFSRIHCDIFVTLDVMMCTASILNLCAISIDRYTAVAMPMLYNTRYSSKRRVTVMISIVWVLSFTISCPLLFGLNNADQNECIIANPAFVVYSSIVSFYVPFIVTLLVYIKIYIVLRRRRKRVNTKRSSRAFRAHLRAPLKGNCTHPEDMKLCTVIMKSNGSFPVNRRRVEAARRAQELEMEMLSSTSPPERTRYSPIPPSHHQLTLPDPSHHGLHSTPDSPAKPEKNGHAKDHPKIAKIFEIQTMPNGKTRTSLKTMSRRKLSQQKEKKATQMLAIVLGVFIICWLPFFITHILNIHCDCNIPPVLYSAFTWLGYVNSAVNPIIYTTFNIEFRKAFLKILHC
Sequence of D(3) dopamine receptor (P35462 whole entry): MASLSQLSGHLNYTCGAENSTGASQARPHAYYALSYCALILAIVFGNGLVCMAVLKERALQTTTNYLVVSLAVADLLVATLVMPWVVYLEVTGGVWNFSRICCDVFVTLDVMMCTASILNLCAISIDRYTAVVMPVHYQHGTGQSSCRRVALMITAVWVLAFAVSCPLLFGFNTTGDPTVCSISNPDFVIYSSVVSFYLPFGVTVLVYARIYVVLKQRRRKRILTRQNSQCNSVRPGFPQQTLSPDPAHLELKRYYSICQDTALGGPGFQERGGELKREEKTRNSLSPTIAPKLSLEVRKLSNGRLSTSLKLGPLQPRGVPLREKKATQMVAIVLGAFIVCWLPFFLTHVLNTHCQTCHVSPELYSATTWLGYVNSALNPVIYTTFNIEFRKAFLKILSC
Sequence of D(2) dopamine receptor (Homo sapiens), P14416 [L94C] (P14416 whole entry L94C): as the sequence (P14416 whole entry) above, with L94C counted along it

Compound | pKi (D(2) dopamine receptor [1]) | pKi (D(2) dopamine receptor [2]) | Ratio Ki (Homo sapiens [3]) | inhibition [4] | pKi [5] | Ratio Ki (Homo sapiens [6]) | inhibition [7] | inhibition (HEK-293T [8]) | pKi (D(3) dopamine receptor) | inhibition (HEK-293T [9]) | pKi [10] | inhibition [11] | Ratio Ki (Homo sapiens [12]) | Activity [13] | Activity [14] | inhibition (HEK-293T [15]) | inhibition [16] | inhibition (HEK-293T [17]) | inhibition (HEK-293T [18]) | inhibition [19]
COc1cc(CCN2CCC(O)(c3ccc(Cl)cc3)CC2)ccc1OCCSSCCN | 5.82 | 5.82 | 0.26 | Dose-dependent effect | 6.26 | 0.73 | 60 to 85% | 82% | 6.41 | 72% | 5.96 | 70 to 95% | 2.7 | – | – | – | – | – | – | –
O=C(NCCN1CCC(O)(c2ccc(Cl)cc2)CC1)NCCN1C(=O)C=CC1=O | 5.82 | 5.66 | 0.46 | Dose-dependent effect | 6.07 | > 33 | 60 to 85% | – | 6.16 | 70 to 85% | < 4.30 | 70 to 95% | 1.7 | > 90% | 5% | > 90% | – | – | – | –
COc1cc(CCN2CCC(O)(c3ccc(Cl)cc3)CC2)ccc1OCCCSSCCN | 6.03 | 6.00 | 0.63 | Dose-dependent effect | 6.07 | 1.6 | 60 to 85% | 85% | 6.22 | 87% | 5.82 | 70 to 95% | 1.1 | > 90% | 10% | – | – | – | – | –
O=C(CCCN1CCC(O)(c2ccc(Cl)cc2)CC1)c1ccc(F)cc1 [HALOPERIDOL] | – | – | – | – | – | – | – | – | – | – | 8.14 | – | – | – | – | – | – | – | – | –
[N-]=[N+]=NCCSSCCn1cc(C(=O)CCCN2CCC(O)(c3ccc(Cl)cc3)CC2)nn1 | 6.85 | 6.59 | 1.5 | Dose-dependent effect | 6.49 | 23 | 70 to 95% | – | 6.68 | – | 5.49 | – | 0.44 | – | – | – | 60 to 85% | 86% | 80% | –
O=C(CCCN1CCC(O)(c2ccc(Cl)cc2)CC1)c1ccc(OCCSSCCO)cc1 | 7.14 | 6.62 | 1.9 | Dose-dependent effect | 6.48 | 13 | – | – | 6.85 | – | 6.01 | – | 0.22 | – | – | – | 20% | – | – | < 70%
